Assay results reported in ChEMBL document CHEMBL4270642, “Boronic ester-linked macrocyclic lipopeptides as serine protease inhibitors targeting Escherichia coli type I signal peptidase” (Eur J Med Chem, 2018).
≈ marks a conversion by molar mass, not a printed value. Square brackets hold non-standard residues; d marks the D form. Peptide text beside a SMILES is read from it. * marks the point of attachment. Benzoyl(4-(4-hexylphenyl)) = CCCCCCc1ccc(-c2ccc(C(=O)*)cc2)cc1; boroAla = C[C@H](N*)B(O)O; Orn = NCCC[C@H](N)C(=O)O

Key:
[1] = target: Signal peptidase I (Escherichia coli K-12) (UniProt P00803); experiment: Inhibition of Escherichia coli type 1 signal peptidase lepB assessed as residual activity at 2.5 uM preincubated for 10 mins followed by Dabcyl-VGGTATAYGAFSRPGLE-(EDANS)-OH substrate addition measured after 2 hrs by FRET based assay (reference value: 100%)
Method in brief: (§1)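 EcLepB (about 50 nM estimated) preincubated 10 min with compound. Reaction started with Dabcyl/EDANS FRET peptide at 8 µM final (Km 20 µM). Fluorescence followed continuously at 535 nm, 22 °C, for 2 h. Cleavage rates plotted against inhibitor concentration; IC50 from non-linear regression of sigmoidal dose-response curves.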

[2] = target: Signal peptidase I (Escherichia coli K-12) (UniProt P00803); experiment: Inhibition of Escherichia coli type 1 signal peptidase lepB assessed as residual activity at 10 uM preincubated for 10 mins followed by Dabcyl-VGGTATAYGAFSRPGLE-(EDANS)-OH substrate addition measured after 2 hrs by FRET based assay (reference value: 100%); method in brief: as §1
Pseudomonas aeruginosa [3] = experiment: Antibacterial activity against Pseudomonas aeruginosa PAO1 after 16 to 20 hrs by broth microdilution method; format: functional
Method in brief: (§2)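 Broth microdilution in cation-adjusted Mueller-Hinton II per EUCAST/CLSI; two-fold compound series 64 down to 0.25 µg/mL final. Inoculum from fresh colonies (non-selective agar, 18-24 h, 35 ± 2 °C), adjusted to 0.5 McFarland, diluted to about 5 × 10^5 CFU/mL final. Static incubation 16-20 h at 35 ± 2 °C; MIC read visually as complete growth inhibition against medium-only wells.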

Escherichia coli [4] = experiment: Antibacterial activity against tolC deficient Escherichia coli CH3130 after 16 to 20 hrs by broth microdilution method; format: functional; method in brief: as §2
[5] = target: Signal peptidase I (Escherichia coli K-12) (UniProt P00803); experiment: Inhibition of Escherichia coli type 1 signal peptidase lepB assessed as residual activity at 0.0098 uM preincubated for 10 mins followed by Dabcyl-VGGTATAYGAFSRPGLE-(EDANS)-OH substrate addition measured after 2 hrs by FRET based assay (reference value: 100%); method in brief: as §1
Acinetobacter baumannii = experiment: Antibacterial activity against Acinetobacter baumannii ATCC 19606 after 16 to 20 hrs by broth microdilution method; format: functional; conditions: ATCC 19606 = CIP 70.34 = JCM 6841; method in brief: as §2
[6] = target: Signal peptidase I (Escherichia coli K-12) (UniProt P00803); experiment: Inhibition of Escherichia coli type 1 signal peptidase lepB assessed as residual activity at 5 uM preincubated for 10 mins followed by Dabcyl-VGGTATAYGAFSRPGLE-(EDANS)-OH substrate addition measured after 2 hrs by FRET based assay (reference value: 100%); method in brief: as §1
[7] = Hemolytic activity in human RBC at 100 uM after 45 mins by spectrophotometric method relative to control; format: ADME, cell-based, Erythrocyte; conditions: red blood cells (erythrocytes), read-out: Activity
Method in brief: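 Heparinized human blood; red cells washed three times in Tyrode buffer pH 7.4. Compound at 100 µM final with 1% DMSO and 50% RBC, shaken (250 rpm) 45 min at 37 °C. Cells pelleted (1000 × g, 10 min); supernatant haemoglobin at 540 nm. Percent lysis relative to buffer-only and 2% Triton X-100 controls.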

[8] = target: Signal peptidase I (Escherichia coli K-12) (UniProt P00803); experiment: Inhibition of Escherichia coli type 1 signal peptidase lepB assessed as residual activity at 0.0024 uM preincubated for 10 mins followed by Dabcyl-VGGTATAYGAFSRPGLE-(EDANS)-OH substrate addition measured after 2 hrs by FRET based assay (reference value: 100%); method in brief: as §1
Signal peptidase I = Signal peptidase I (Escherichia coli K-12, UniProt P00803); experiment: Inhibition of Escherichia coli type 1 signal peptidase lepB preincubated for 10 mins followed by Dabcyl-VGGTATAYGAFSRPGLE-(EDANS)-OH substrate addition measured after 2 hrs by FRET based assay; method in brief: as §1
Staphylococcus aureus = experiment: Antibacterial activity against Staphylococcus aureus ATCC 29213 after 16 to 20 hrs by broth microdilution method; format: functional; method in brief: as §2
Escherichia coli [9] = experiment: Antibacterial activity against Escherichia coli ATCC 25922 after 16 to 20 hrs by broth microdilution method; format: functional; method in brief: as §2
[10] = target: Signal peptidase I (Escherichia coli K-12) (UniProt P00803); experiment: Inhibition of Escherichia coli type 1 signal peptidase lepB assessed as residual activity at 1.25 uM preincubated for 10 mins followed by Dabcyl-VGGTATAYGAFSRPGLE-(EDANS)-OH substrate addition measured after 2 hrs by FRET based assay (reference value: 100%); method in brief: as §1
[11] = target: Signal peptidase I (Escherichia coli K-12) (UniProt P00803); experiment: Inhibition of Escherichia coli type 1 signal peptidase lepB assessed as residual activity at 0.3125 uM preincubated for 10 mins followed by Dabcyl-VGGTATAYGAFSRPGLE-(EDANS)-OH substrate addition measured after 2 hrs by FRET based assay (reference value: 100%); method in brief: as §1
Escherichia coli [12] = experiment: Antibacterial activity against Escherichia coli D22 CGSG 5163 harboring Ips mutant after 16 to 20 hrs by broth microdilution method; format: functional
Method in brief: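 Broth microdilution in cation-adjusted Mueller-Hinton II broth, following EUCAST and CLSI guidelines. Two-fold series at final concentrations 64 down to 0.25 µg/mL, with medium-only and growth controls. Inoculum from fresh colonies (18-24 h, 35 °C ± 2 °C) adjusted to 0.5 McFarland, final ≈5 × 10^5 CFU/mL. Plates incubated unshaken 16-20 h at 35 °C ± 2 °C. MIC read visually as complete inhibition of growth.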

[13] = target: Signal peptidase I (Escherichia coli K-12) (UniProt P00803); experiment: Inhibition of Escherichia coli type 1 signal peptidase lepB assessed as residual activity at 0.0049 uM preincubated for 10 mins followed by Dabcyl-VGGTATAYGAFSRPGLE-(EDANS)-OH substrate addition measured after 2 hrs by FRET based assay (reference value: 100%); method in brief: as §1
Klebsiella pneumoniae = experiment: Antibacterial activity against Klebsiella pneumoniae ATCC 13883 after 16 to 20 hrs by broth microdilution method; format: functional; method in brief: as §2
[14] = target: Signal peptidase I (Escherichia coli K-12) (UniProt P00803); experiment: Inhibition of Escherichia coli type 1 signal peptidase lepB assessed as residual activity at 0.0391 uM preincubated for 10 mins followed by Dabcyl-VGGTATAYGAFSRPGLE-(EDANS)-OH substrate addition measured after 2 hrs by FRET based assay (reference value: 100%); method in brief: as §1
[15] = target: Signal peptidase I (Escherichia coli K-12) (UniProt P00803); experiment: Inhibition of Escherichia coli type 1 signal peptidase lepB assessed as residual activity at 0.0195 uM preincubated for 10 mins followed by Dabcyl-VGGTATAYGAFSRPGLE-(EDANS)-OH substrate addition measured after 2 hrs by FRET based assay (reference value: 100%); method in brief: as §1
[16] = target: Signal peptidase I (Escherichia coli K-12) (UniProt P00803); experiment: Inhibition of Escherichia coli type 1 signal peptidase lepB assessed as residual activity at 0.0012 uM preincubated for 10 mins followed by Dabcyl-VGGTATAYGAFSRPGLE-(EDANS)-OH substrate addition measured after 2 hrs by FRET based assay (reference value: 100%); method in brief: as §1
HepG2 = experiment: Cytotoxicity against human HepG2 cells after 72 hrs by FMSA; format: cell-based; conditions: HepG2, 72 h
Method in brief: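 HepG2 (ATCC) grown in EMEM with 10% FBS, pen/strep, 2 mM L-glutamine, used up to 20 passages. Seeded at 1000 cells/well, cultured overnight, then dosed acoustically from DMSO stocks. Eight two-fold dilutions in duplicate from top 64 or 32 µM; 72 h at 37 °C, 5% CO2. Fluorescein diacetate hydrolysis read at ex 485/em 530 nm; IC50 by non-linear regression.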

[17] = target: Signal peptidase I (Escherichia coli K-12) (UniProt P00803); experiment: Inhibition of Escherichia coli type 1 signal peptidase lepB assessed as residual activity at 0.0781 uM preincubated for 10 mins followed by Dabcyl-VGGTATAYGAFSRPGLE-(EDANS)-OH substrate addition measured after 2 hrs by FRET based assay (reference value: 100%); method in brief: as §1
[18] = target: Signal peptidase I (Escherichia coli K-12) (UniProt P00803); experiment: Inhibition of Escherichia coli type 1 signal peptidase lepB assessed as residual activity at 0.625 uM preincubated for 10 mins followed by Dabcyl-VGGTATAYGAFSRPGLE-(EDANS)-OH substrate addition measured after 2 hrs by FRET based assay (reference value: 100%); method in brief: as §1
[19] = target: Signal peptidase I (Escherichia coli K-12) (UniProt P00803); experiment: Inhibition of Escherichia coli type 1 signal peptidase lepB assessed as residual activity at 0.0006 uM preincubated for 10 mins followed by Dabcyl-VGGTATAYGAFSRPGLE-(EDANS)-OH substrate addition measured after 2 hrs by FRET based assay (reference value: 100%); method in brief: as §1
Pseudomonas aeruginosa [20] = experiment: Antibacterial activity against efflux defective Pseudomonas aeruginosa PAO750 after 16 to 20 hrs by broth microdilution method; format: functional; method in brief: as §2
[21] = target: Signal peptidase I (Escherichia coli K-12) (UniProt P00803); experiment: Inhibition of Escherichia coli type 1 signal peptidase lepB assessed as residual activity at 0.1563 uM preincubated for 10 mins followed by Dabcyl-VGGTATAYGAFSRPGLE-(EDANS)-OH substrate addition measured after 2 hrs by FRET based assay (reference value: 100%); method in brief: as §1

Chain of Signal peptidase I (Escherichia coli K-12) (P00803 whole entry): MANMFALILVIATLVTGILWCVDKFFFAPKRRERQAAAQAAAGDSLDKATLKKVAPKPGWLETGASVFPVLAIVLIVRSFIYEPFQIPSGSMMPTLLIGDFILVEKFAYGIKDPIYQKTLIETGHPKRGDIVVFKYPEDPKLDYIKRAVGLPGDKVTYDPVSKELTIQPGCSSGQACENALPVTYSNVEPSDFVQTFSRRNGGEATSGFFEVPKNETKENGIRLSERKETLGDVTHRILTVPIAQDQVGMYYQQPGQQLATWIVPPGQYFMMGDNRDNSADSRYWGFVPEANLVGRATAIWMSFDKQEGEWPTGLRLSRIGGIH
Chain of Signal peptidase I (P00803 whole entry): as above

Structure (SMILES) | Activity [1] | Activity [2] | MIC (Pseudomonas aeruginosa [3]) | MIC (Escherichia coli [4]) | Activity [5] | MIC (Acinetobacter baumannii) | Activity [6] | hemolysis at 0.75 h, 100 µM [7] | Activity [8] | IC50 (Signal peptidase I) | MIC (Staphylococcus aureus) | MIC (Escherichia coli [9]) | Activity [10] | Activity [11] | MIC (Escherichia coli [12]) | Activity [13] | MIC (Klebsiella pneumoniae) | Activity [14] | Activity [15] | Activity [16] | also measured
CCCCCCc1ccc(-c2ccc(C(=O)N[C@@H](Cc3cnc[nH]3)C(=O)N[C@H](C(=O)N[C@@H](C)C(=O)N[C@H]3Cc4cn(nn4)CCCN4C[C@@H]5OB(O[C@@H]5C4)[C@H](C)NC3=O)[C@@H](C)O)cc2)cc1 | 27.8% | 20.8% | > 64 µg/mL | > 64 µg/mL | 91.4% | > 64 µg/mL | 25% | 4.1% | 94.7% | 107 nM | > 64 µg/mL | > 64 µg/mL | 34.1% | 39.7% | 64 µg/mL (≈ 70.5 µM) | 90.8% | > 64 µg/mL | 76.7% | 81% | 94% | IC50 (HepG2): 5400 nM; Activity [17]: 66.2%; Activity [18]: 34.2%; Activity [19]: 94.5%; MIC (Pseudomonas aeruginosa [20]): > 64 µg/mL; Activity [21]: 52%
CCCCCCc1ccc(-c2ccc(C(=O)N[C@@H](CCCN)C(=O)N[C@H](C(=O)N[C@@H](C)C(=O)N[C@@H](CC(N)=O)C(=O)N[C@@H](C)B(O)O)[C@@H](C)O)cc2)cc1 ({Benzoyl(4-(4-hexylphenyl))}-[Orn]TAN-boroAla) | 8.8% | 5.8% | 64 µg/mL (≈ 84.9 µM) | 1 µg/mL (≈ 1.33 µM) | 89.3% | 4 µg/mL (≈ 5.31 µM) | 6.7% | 4.8% | 87% | 52 nM | 0.025 µg/mL (≈ 0.0332 µM) | 8 µg/mL (≈ 10.6 µM) | 15.6% | 20.3% | 0.5 µg/mL (≈ 0.663 µM) | 93.9% | 2 µg/mL (≈ 2.65 µM) | 57.5% | 84.8% | 97.7% | IC50 (HepG2): 10100 nM; Activity [17]: 25.7%; Activity [18]: 20.6%; Activity [19]: 95.9%; MIC (Pseudomonas aeruginosa [20]): 16 µg/mL (≈ 21.2 µM); Activity [21]: 19.2%
